bIAP act = increases bovine intestinal alkaline phosphatase activity; activation factor at 20 µM; purified bovine IAP, CDP-star luminescence, 30 min; hits give high values; fold of DMSO-control signal, blank-subtracted; 200,000 compounds, 0.17% hits; AID 1016;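 active = activation factor of 2 or more at 20 µM, a signal rise over negative controls twice the positive control's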
mIAP act = mouse IAP activation | activation factor at 10 µM | 330,000 compounds, 0.24% hits | muIAP, CDP-Star luminescence, 30 min; hits give high values; 1 = vehicle-only enzyme signal, 0 = enzyme-free wells;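 active = activation factor of at least 2 at 20 µM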
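Assay system: mouse IAP enzyme / Compound: DMSO-dissolved test compounds / Timing: 30 min, room temperature / Measured by: luminescence from enzymatic CDP-Star hydrolysis / Control set: DMSO-only wells, enzyme-free buffer wells as negative control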
bIAP inh = intestinal alkaline phosphatase (bovine) inhibition | purified bovine IAP, CDP-star luminescence, 30 min | inhibition, % at 20 µM | 190,000 tested, under 10 active | AID 1019;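 active = over 50% inhibition of intestinal alkaline phosphatase at 20 µM in the single-dose screen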
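Incubation: 30 min reaction at room temperature / Material: purified bovine intestinal alkaline phosphatase (IAP) enzyme / Input: enzyme at 1/65,000,000 dilution / Dosing: 20 µM single dose / Signal: CDP-star luminescence signal / Reagent: CDP-star chemiluminescent phosphatase substrate, 30 µM final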
hIAP inh = blocks human intestinal alkaline phosphatase. P09923. purified IAP, CDP-Star luminescence, 30 min. inhibition, % at 10 µM. 330,000 compounds, 0.12% hits;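 active = inhibition reaching a set limit with compound at 10 µM in the primary screen, cut at about 35% in these data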
Target sequence (P09923 whole entry, looked up): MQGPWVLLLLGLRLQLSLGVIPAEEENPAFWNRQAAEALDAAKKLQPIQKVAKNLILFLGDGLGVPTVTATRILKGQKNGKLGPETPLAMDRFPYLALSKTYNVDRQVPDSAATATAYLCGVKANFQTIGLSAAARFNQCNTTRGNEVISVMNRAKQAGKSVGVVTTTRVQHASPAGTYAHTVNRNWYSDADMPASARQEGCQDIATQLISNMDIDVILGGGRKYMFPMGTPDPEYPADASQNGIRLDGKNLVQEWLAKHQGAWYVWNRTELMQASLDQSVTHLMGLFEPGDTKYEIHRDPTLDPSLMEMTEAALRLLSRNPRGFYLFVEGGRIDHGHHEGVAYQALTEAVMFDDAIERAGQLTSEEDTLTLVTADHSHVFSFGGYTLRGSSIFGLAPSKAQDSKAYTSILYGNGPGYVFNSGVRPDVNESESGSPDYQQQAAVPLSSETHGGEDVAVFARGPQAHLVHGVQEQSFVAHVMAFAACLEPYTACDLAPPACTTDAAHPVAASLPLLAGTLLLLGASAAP
hIAP activ = human IAP activation | 330,000 compounds, 0.16% hits | AID 2524 | purified human IAP, CDP-Star luminescence, 30 min; hits give high values; 1 = vehicle-only enzyme, 0 = enzyme-free background | activation factor at 10 µM;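 active = activation factor of the enzyme at least 2-fold when tested at 20 µM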
mIAP inh = mouse IAP inhibition; purified mouse IAP, CDP-Star luminescence, 30 min; inhibition, % at 10 µM; 330,000 compounds, 0.2% hits; AID 2806;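 active = inhibition of at least 40% at 10 µM in the primary screen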
mIAP inh conf = mouse IAP inhibition confirmation; shares compounds with mIAP inh; purified mouse IAP, CDP-Star luminescence, 30 min; inhibition, % at 10 µM; 11,000 compounds, 4.7% hits;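 active = inhibition of at least 40% at 10 µM in either of the two replicates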
Hits are given with their value; – = inactive; · = not tested or not shown. Only some compounds are listed: those with a hit (about 0.77% of all), similar ones and a draw of the others.

SMILES	bIAP act	mIAP act	bIAP inh	hIAP inh	hIAP activ	mIAP inh	mIAP inh conf
O=C(NN1C(=O)/C(=C/C=C/c2ccco2)SC1=S)c1ccccc1O	·	–	·	–	–	86.6	93.3
COc1ccc(OC)c(NC(=O)CCNS(=O)(=O)c2ccc3[nH]c(=O)oc3c2)c1	·	–	·	–	–	47.2	61.6
Cc1nn(Cc2c(Cl)cccc2Cl)c(C)c1NC(=O)c1cn(-c2ccccc2)nc1-c1ccccc1	–	2.46	–	–	–	–	–
O=C(N/N=C\c1ccc(O)c([N+](=O)[O-])c1)C1COc2ccccc2O1 (configuration not stated)	·	–	·	–	–	–	·
Cc1ccc(C(=O)CSc2nc(C)cc(=O)[nH]2)cc1	–	–	–	–	–	–	·
COc1ccc(C(C(=O)NC2CCCC2)N(Cc2cccnc2)C(=O)Cc2cccs2)cc1OC (configuration not stated)	·	–	·	–	–	–	·
O=C(Nc1cccc(Cl)c1)Nc1cc(S(=O)(=O)N2CCCCC2)ccc1Cl	–	3.57	–	–	–	–	–
CNC[C@@H]1Oc2c(NC(=O)Nc3ccccc3)cccc2C(=O)N([C@@H](C)CO)C[C@H]1C	·	–	·	–	–	–	·
Cc1cc(Cl)ccc1NC(=O)C1CCN(S(C)(=O)=O)CC1	–	–	–	–	–	–	·
Cc1cc2nc(C)n(CCCNC(=O)Nc3cccc4ccccc34)c2cc1C	2.7	2.56	–	–	–	–	–
Cc1ccc(OCC(=O)Nc2cccc(O)c2)cc1C	–	–	–	–	–	–	·
O=C1c2cccc(O)c2C(=O)c2c(O)cc(CO)cc21	·	–	·	–	–	44.9	51.7
FC(F)Sc1ccc(NC(=S)NC(c2ccccc2)c2ccccc2)cc1	–	12	–	–	–	–	–
Cc1nc(NC(=O)c2ccccc2)sc1-c1csc(NCc2ccco2)n1	–	–	–	–	–	44.3	56.2
CC(=O)NCc1ccc(-c2csc(N)n2)s1	–	–	–	–	–	72.4	77.0
O=C(O)c1ccc(CSc2n[nH]c(-c3ccco3)n2)cc1	–	–	–	–	–	58	86
COc1ccc(OC)c(C(=O)NC(CC(N)=O)c2ccc(NCc3ccccn3)c([N+](=O)[O-])c2)c1 (configuration not stated)	·	–	·	–	–	–	·
CCOC(=O)c1cc(-c2ccccc2)n(CC(=O)Nc2ccc(OCC)cc2)c1C	–	–	–	–	–	–	·
COc1cc(C(=O)NCCC(=O)NC(C)CCc2ccccc2)cc(OC)c1OC (configuration not stated)	·	–	·	–	–	–	·
CCOC(=O)CN1C(=O)/C(=C2\SC(=S)N(NC(=O)c3cccnc3)C2=O)c2ccccc21	·	–	·	–	–	51.5	52.8
Cc1ccccc1NC(=S)NCc1ccc2c(c1)cc(C)n2C	–	–	–	–	–	–	·
O=C(CCl)Nc1nc(-c2ccco2)c(-c2ccco2)s1	–	–	–	–	–	77	74
O=C(O)CNS(=O)(=O)c1ccc2c3c(cccc13)C(=O)N2	·	–	·	–	–	47.6	49.2
O=C(Nc1c[nH]c(=O)[nH]c1=O)c1ccccc1Cl	·	–	·	–	–	–	·
Cc1ccc(-c2csc(N)n2)s1	–	–	–	–	–	68.4	78.0
COc1ccc(NC(=O)c2cccc3cccnc23)cc1S(N)(=O)=O	·	–	·	–	–	–	·
COc1ccc(-n2c(-c3ccco3)nc3c(cnn3-c3ccccc3C)c2=O)cc1	·	–	·	–	–	–	·
Cc1cccc(N2CCN(C(=O)c3cn4ccccc4n3)CC2C)c1 (configuration not stated)	–	–	–	–	–	–	·
COc1cc(=O)[nH]c(SCC(=O)Nc2nc3c(s2)CCCC3)n1	·	–	·	–	–	–	·
